Results on 1 compound are retold here after ChEMBL document CHEMBL3272008, “Synthesis and biological actions of 2-substituted quinolizidines” (J Med Chem, 1976).

Active and inactive are the calls of the source. The calls are words filed in the database; no cut-off is given here.

Data set [1] relates to Rattus norvegicus. The experiment in a line: Depression of motor activity in Wistar rat at 1 to 6 mg/kg, ip. The format is functional, organism-based. A digest of the protocol: (§1)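 Male Wistar rats (175–225 g) were injected ip, with three treated rats and one control per dose. Compounds were in minimal 1.5 M NaH2PO4 diluted with water; the reference drug was in minimal 50% (w/v) tartaric acid-water. Gross behavior was observed. Respiratory rate, heart rate, rectal temperature and pupil size were measured at time points after dosing.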

The subject of data set [2] is Mus musculus. The experiment in a line: Acute toxicity in ip dosed Swiss-Webster mouse assessed as death administered as single dose after 72 hrs. The class given is organism-based. As to conditions: in vivo.
Data set [3] concerns Mus musculus. The data set can be described thus: Depression of spontaneous motor activity in Swiss-Webster mouse at 10 mg/kg, ip by photocell cage test relative to control. The format is functional. Particulars: route intraperitoneal. The gist of the method:
(§2)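 Spontaneous activity in three photocell cages: two mice given the same ip dose placed per cage 10 min after rotarod start; 15-min count begun 5 min after placement. Each dose run in factorial design across all three cages to offset unit sensitivity. Counts expressed as % of control; Student's t test, p < 0.05.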

The subject of data set [4] is Rattus norvegicus. The experiment in a line: Reduction in body temperature in Wistar rat at 1 to 6 mg/kg, ip relative to control. The format is functional. As to conditions: dose mg/kg 6; route intraperitoneal; in the assay text read “6 mg/kg” for “1 to 6 mg/kg”. A digest of the protocol: as §1
Data set [5] relates to Mus musculus. The data set can be described thus: Acute toxicity in ip dosed Swiss-Webster mouse assessed as tremor administered as single dose after 72 hrs. The format is organism-based. As to conditions: in vivo.
The test system of data set [6] is Mus musculus. The experiment in a line: Depression of forced motor activity in Swiss-Webster mouse at 10 mg/kg, ip after 30 mins by rotarod test relative to control. The format is functional. As to conditions: route intraperitoneal. The gist of the method: (§3)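 Rotarod in mice: rod at 4 rpm for 30 sec, 6 rpm next 30 sec, then stepped up every 30 sec (max 50 rpm) until fall. Six mice at a time, four trials (two per day, 4–6 hr apart, two consecutive days); vehicle or compound ip 30 min before fourth trial. Time on rod as % of control; Student's t test, p < 0.05.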
A general note: The rotarod test checks motor coordination on a turning rod.

Data set [7] in a line: Acute toxicity in ip dosed Swiss-Webster mouse administered as single dose after 7 days. The format is organism-based. As to conditions: in vivo. A digest of the protocol:
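Mice given a single ip dose at each of four dose levels; lethality followed over 7 days; LD50 with 95% confidence limits estimated by the method of Weil. Compounds dissolved in minimal 1.5 M NaH2PO4, diluted with water; haloperidol in minimal 50% (w/v) tartaric acid-water.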

Data set [8] concerns Mus musculus. The data set can be described thus: Depression of spontaneous motor activity in Swiss-Webster mouse at 2.5 mg/kg, ip by photocell cage test relative to control. The format is functional. Particulars: route intraperitoneal. A digest of the protocol:
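Compound was dissolved in minimal 1.5 M NaH2PO4, diluted with water and given ip. Two mice given the same dose went into each of three photocell actophotometer cages 10 min after the rotarod test started. Counts were taken over 15 min, starting 5 min after placement. A factorial design across cages cancelled differences between units. Results were given as % of control, with significance by Student's t test (p < 0.05).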

For data set [9], the system named is Rattus norvegicus. The experiment in a line: Induction of ptosis in Wistar rat at 1 to 6 mg/kg, ip. The format is functional, organism-based. Particulars: in the assay text read “6 mg/kg” for “1 to 6 mg/kg”. The gist of the method: as §1
The test system of data set [10] is Mus musculus. The experiment in a line: Depression of spontaneous motor activity in Swiss-Webster mouse at 5 mg/kg, ip by photocell cage test relative to control. The class given is functional. Particulars: route intraperitoneal. The gist of the method: as §2
Data set [11] concerns Mus musculus. The data set can be described thus: Acute toxicity in ip dosed Swiss-Webster mouse assessed as ataxia administered as single dose after 72 hrs. The class given is organism-based. Particulars: in vivo.
Data set [12] has as its system Mus musculus. The experiment in a line: Depression of forced motor activity in Swiss-Webster mouse at 5 mg/kg, ip after 30 mins by rotarod test relative to control. The format is functional. Particulars: route intraperitoneal. The gist of the method:
as §3

The subject of data set [13] is Mus musculus. The experiment in a line: Depression of forced motor activity in Swiss-Webster mouse at 2.5 mg/kg, ip after 30 mins by rotarod test relative to control. The format is functional. Particulars: route intraperitoneal. The gist of the method:
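Mice were dosed ip with vehicle or compound dissolved in a minimum of 1.5 M NaH2PO4 and diluted with water. On the rotarod, speed was 4 rpm for 30 sec, then 6 rpm for 30 sec, then increased every 30 sec up to a maximum of 50 rpm until the fall. Each mouse had four trials, two per day on two consecutive days, spaced 4–6 hr apart. The fourth trial was run 30 min after dosing. The read-out was trial time (sec) as % of control, with significance by Student's t test (p < 0.05).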

By LD50 is commonly meant the dose expected to kill half of the subjects tested. A high value points to a less toxic substance. For the compound `O=C(CCCN1CCC(O)(c2ccc(Cl)cc2)CC1)c1ccc(F)cc1` [HALOPERIDOL], the outcome in the data set with Rattus norvegicus [1] and in the data set on Rattus norvegicus [9] was Active. The Activity entry in the data set with Mus musculus [2] is on record as “Toxic”; with Mus musculus [3], 0.2%; in the data set with Mus musculus [5], “Toxic”; in the data set with Mus musculus [6], 26.4%; in the data set with Mus musculus [8] it was 27.6%; in the data set on Mus musculus [10], 13%. Moreover, the Activity result in the data set with Mus musculus [11] is “Toxic”; in the data set with Mus musculus [12] it was 79.4%; with Mus musculus [13], 99.3%. In addition, in the data set with Rattus norvegicus [4], the T was 2 °C. For the same compound, the LD50 at 168 h in [7] was 49.7 mg/kg.
